In article PMC9123937 (International Journal of Nanomedicine, 2022):

Tests used:
[1] = system: MHCC-97H cells; assay: Apoptosis assay; assay type: cell-based, human; conditions: 24 h
How it was run: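 MHCC-97H cells (high-glucose DMEM, 10% FBS, 37°C, 5% CO2) seeded at 2×10^5 cells/well in 6-well plates and cultured 24 h. Test compound added at 5, 10 or 20 μmol/L for a further 24 h, with 0.1% DMSO and medium controls. Harvested cells stained with Annexin V-FITC and PI for 15 min in the dark in binding buffer, then analysed by flow cytometry.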

[2] = system: MHCC-97H cells; assay: Cytotoxicity study; assay type: cell-based; conditions: Homo sapiens, MHCC97H, 96 h, read-out: 96-hour inhibition rate
How it was run: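 MHCC-97H cells seeded at 3×10^3 cells/well in 96-well plates and cultured 24 h. Test compound added at final 0, 6.25, 12.5, 25, 50 or 100 μg/mL for 24, 48, 72 or 96 h at 37°C, with 0.1% DMSO as negative control. MTT (5 mg/mL stock) added for 3.5 h at 37°C, formazan dissolved in DMSO, absorbance read at 490 nm.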

COc1cc(/C=C/C(=O)CC(=O)/C=C/c2ccc(O)c(OC)c2)ccc1O [CU, curcumin]
apoptosis rate ([1]; 5 μmol/L): 17.29 ± 0.66%
apoptosis rate ([1]; 10 μmol/L): 25.74 ± 0.61%
apoptosis rate ([1]; 20 μmol/L): 33.11 ± 1.00%
inhibition at 100 µg/mL [2]: 68.2 ± 1.19%
